Activity calls are given as the source filed them. The calls are words filed in the database; no cut-off is given here.
How the values were obtained:
[1] = biological target: T1, Proteasome Macropain subunit MB1 (Homo sapiens, UniProt P28074); test: Inhibition of human 20s proteasome beta5 subunit mediated chymotrypsin-like activity using LLVY-R110 as substrate measured every three mins for 1 hr by fluorescence based SpectraMax M5e plate reader
T1 sequence (P28074 whole entry): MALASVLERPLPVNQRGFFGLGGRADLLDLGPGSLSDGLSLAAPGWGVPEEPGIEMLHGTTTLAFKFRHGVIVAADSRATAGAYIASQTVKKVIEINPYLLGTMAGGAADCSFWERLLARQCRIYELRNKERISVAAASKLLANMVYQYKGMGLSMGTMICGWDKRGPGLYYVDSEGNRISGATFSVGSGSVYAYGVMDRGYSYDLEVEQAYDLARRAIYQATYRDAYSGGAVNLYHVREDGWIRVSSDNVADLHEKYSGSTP
Summary of the method: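 Purified human 20S proteasome was diluted in TBS pH 7.4 to a 0.44 μM intermediate stock. Serial DMSO dilutions of inhibitor (1 μL) went into a 100 μL reaction with LLVY-R110 substrate, and 1 μL of proteasome stock was added to start.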

[2] = biological target: T2, Subtilisin-like protease 1 (Plasmodium falciparum) (UniProt O61142); test: Inhibition of recombinant Plasmodium falciparum SUB1 using Ac-CKITAQDDEESC-OH as fluorogenic substrate at 1 uM pre-incubated for 5 mins followed by substrate addition and measured every 3 mins for 60 mins by fluorescence based SpectraMax M5e plate reader; conditions: time 65.0 min
T2 sequence (whole entry): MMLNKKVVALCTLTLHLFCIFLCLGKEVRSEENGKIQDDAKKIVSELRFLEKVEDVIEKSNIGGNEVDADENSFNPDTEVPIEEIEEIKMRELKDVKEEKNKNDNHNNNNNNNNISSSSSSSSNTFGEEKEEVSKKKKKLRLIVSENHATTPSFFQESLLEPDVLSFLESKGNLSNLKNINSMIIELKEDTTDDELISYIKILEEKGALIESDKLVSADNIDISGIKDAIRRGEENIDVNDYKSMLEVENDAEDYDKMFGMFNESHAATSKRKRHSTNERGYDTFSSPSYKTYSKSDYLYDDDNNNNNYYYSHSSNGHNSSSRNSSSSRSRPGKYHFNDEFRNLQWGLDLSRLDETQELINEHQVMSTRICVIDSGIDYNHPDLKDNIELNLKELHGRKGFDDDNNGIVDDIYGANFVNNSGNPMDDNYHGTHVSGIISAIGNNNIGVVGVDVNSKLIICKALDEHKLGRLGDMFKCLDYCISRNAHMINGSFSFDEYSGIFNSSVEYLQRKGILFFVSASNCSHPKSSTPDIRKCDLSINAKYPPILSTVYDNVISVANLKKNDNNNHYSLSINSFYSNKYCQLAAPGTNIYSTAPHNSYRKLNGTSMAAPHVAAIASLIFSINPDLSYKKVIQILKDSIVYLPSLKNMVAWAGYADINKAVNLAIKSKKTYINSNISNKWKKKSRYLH

[3] = biological target: T3, Subtilisin-like protease 1 (Plasmodium falciparum, UniProt O61142); test: Inhibition of Plasmodium falciparum SUB1
T3 sequence (O61142 whole entry): T2 sequence (whole entry)
Summary of the method: (§1)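 Chymotrypsin-treated recombinant PfSUB1 stock (228 U/mL) was diluted 1:500 in 20 mM Tris-HCl pH 8.2, 150 mM NaCl, 12 mM CaCl2, 25 mM CHAPS. Inhibitor DMSO stocks (500 to 0.01 μM) were diluted 1:100 and preincubated with enzyme for 5 min. Fluorogenic SERA4st1F-6R12 substrate was then added (0.1 μM final), with ex 552/em 580 nm read every 3 min for 60 min.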

[4] = Selectivity ratio IC50 for human 20s proteasome beta5 subunit mediated chymotrypsin-like activity to IC50 for Plasmodium falciparum SUB1
[5] = biological target: T3, Subtilisin-like protease 1; test: Inhibition of recombinant Plasmodium falciparum SUB1 using Ac-CKITAQDDEESC-OH as fluorogenic substrate pre-incubated for 5 mins followed by substrate addition and measured every 3 mins for 60 mins by fluorescence based SpectraMax M5e plate reader; summary of the method: as §1

IC50 [1] [µM]	SMILES	IC50 [3] [nM]	also measured
1	CC[C@H](C)[C@H](NC(=O)[C@@H](NC(=O)c1cc(C)cc(C)c1)C1CCCC1)C(=O)NCC(=O)N[C@H]1CCC(=O)OB1O		
	CC(C)C[C@H](NC(=O)[C@H](Cc1ccccc1)NC(=O)c1cnccn1)B(O)O		inhibition [2]: inactive
	CC(=O)N[C@H](C(=O)N[C@H](C(=O)NCC(=O)N[C@@H](C)B(O)O)[C@@H](C)O)C1CCCC1	9.3	
35.6	CC(=O)N[C@H](C(=O)N[C@H](C(=O)NCC(=O)N[C@H]1CCC(=O)OB1O)[C@@H](C)O)C1CCCC1	18.7	Ratio IC50 [4]: 1900
	CC[C@H](C)[C@H](NC(=O)[C@@H](NC(=O)c1ccccc1)C1CCCC1)C(=O)NCC(=O)N[C@@H](C)B(O)O		IC50 [5]: 3.2 nM

Source: ChEMBL document CHEMBL5523765, “Peptidic Boronic Acid Plasmodium falciparum SUB1 Inhibitors with Improved Selectivity over Human Proteasome” (J Med Chem, 2024)
